According to ChEMBL document CHEMBL5154713, “Illuminating a Dark Kinase: Structure-Guided Design, Synthesis, and Evaluation of a Potent Nek1 Inhibitor and Its Effects on the Embryonic Zebrafish Pronephros” (J Med Chem, 2022):

What was measured:
[1] = molecular target: Serine/threonine-protein kinase Chk1 (Homo sapiens) (UniProt O14757); assay: Inhibition of human full length recombinant CHK1 assessed as residual activity at 1 uM using KKKVSRSGLYRSPSMPENLNRPR as substrate incubated for 40 mins in presence of [gamma 33P]-ATP by radiometric scintillation counting assay relative to control
Procedure, shortened: (§1)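 Commercial radiometric panel of 50 kinases. Each recombinant human kinase was tested at a single compound concentration of 1 μM. ATP was set within 15 μM of the apparent Km for ATP for each kinase. Residual activity is relative to control and is the mean of two independent experiments.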

[2] = molecular target: Tyrosine-protein kinase ABL1 (Homo sapiens) (UniProt P00519); assay: Inhibition of human recombinant ABL (27 to end residues) assessed as residual activity at 1 uM using EAIYAAPFAKKK as substrate incubated for 40 mins in presence of [gamma33P-ATP] by radiometric scintillation counting analysis; procedure, shortened: as §1
[3] = molecular target: Serine/threonine-protein kinase Nek3 (Homo sapiens) (UniProt P51956); assay: Inhibition of recombinant full-length human NEK3 assessed as residual activity at 1 uM using myelin basic protein as substrate measured after 40 mins in presence of [gamma33P]ATP by radiometric scintillation counting method relative to control; procedure, shortened: as §1
[4] = Toxicity in wild-type Zebrafish embryos assessed as effect on body curvature at 0.05 to 30 uM measured upto 120 hrs; design: species or system Danio rerio; settings: in vivo, dose 0.05-30 µM
Procedure, shortened: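 Wild-type embryos, 15 per group with intact chorions, dosed at 6 hpf with 0.05–30 μM final concentrations in E3, diluted from a DMSO stock. Survival checked every 24 h by heartbeat over 120 h, and phenotypes assessed visually. At least triplicate, 5 replicates at 30 μM.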

[5] = molecular target: Protein-tyrosine kinase 6 (Homo sapiens) (UniProt Q13882); assay: Inhibition of recombinant full length human BRK assessed as residual activity at 1 uM using poly(Glu, Tyr) 4:1 as substrate incubated for 40 mins in presence of [gamma-33ATP] by scintillation counting based radiometry assay relative to control; procedure, shortened: as §1
[6] = molecular target: Mitogen-activated protein kinase 14 (Homo sapiens) (UniProt Q16539); assay: Inhibition of recombinant human full length SAPK2a assessed as residual activity at 1 uM using myelin basic protein as substrate measured after 40 mins in presence of [gamma33P]ATP by scintillation counting method relative to control; procedure, shortened: as §1
[7] = molecular target: Serine/threonine-protein kinase 4 (Homo sapiens) (UniProt Q13043); assay: Inhibition of human full length recombinant MST1 assessed as residual activity at 1 uM using KKSRGDYMTMQIG as substrate incubated for 40 mins in presence of [gamma 33P]-ATP by radiometric scintillation counting assay relative to control; procedure, shortened: as §1
[8] = molecular target: Serine/threonine-protein kinase Nek11 (Homo sapiens) (UniProt Q8NG66); assay: Inhibition of human full length recombinant NEK11 assessed as residual activity at 1 uM using myelin basic protein as substrate incubated for 40 mins in presence of [gamma 33P]-ATP by radiometric scintillation counting assay relative to control; procedure, shortened: as §1
[9] = molecular target: T1, Serine/threonine-protein kinase Nek1 (Homo sapiens, UniProt Q96PY6); assay: Inhibition of human recombinant NEK1 (1 to 505 residues) using RLGRDKYKTLRQIRQ as substrate incubated for 40 mins in presence of [gamma-33P]-ATP by radiometric scintillation counting assay
T1 sequence (Q96PY6 whole entry): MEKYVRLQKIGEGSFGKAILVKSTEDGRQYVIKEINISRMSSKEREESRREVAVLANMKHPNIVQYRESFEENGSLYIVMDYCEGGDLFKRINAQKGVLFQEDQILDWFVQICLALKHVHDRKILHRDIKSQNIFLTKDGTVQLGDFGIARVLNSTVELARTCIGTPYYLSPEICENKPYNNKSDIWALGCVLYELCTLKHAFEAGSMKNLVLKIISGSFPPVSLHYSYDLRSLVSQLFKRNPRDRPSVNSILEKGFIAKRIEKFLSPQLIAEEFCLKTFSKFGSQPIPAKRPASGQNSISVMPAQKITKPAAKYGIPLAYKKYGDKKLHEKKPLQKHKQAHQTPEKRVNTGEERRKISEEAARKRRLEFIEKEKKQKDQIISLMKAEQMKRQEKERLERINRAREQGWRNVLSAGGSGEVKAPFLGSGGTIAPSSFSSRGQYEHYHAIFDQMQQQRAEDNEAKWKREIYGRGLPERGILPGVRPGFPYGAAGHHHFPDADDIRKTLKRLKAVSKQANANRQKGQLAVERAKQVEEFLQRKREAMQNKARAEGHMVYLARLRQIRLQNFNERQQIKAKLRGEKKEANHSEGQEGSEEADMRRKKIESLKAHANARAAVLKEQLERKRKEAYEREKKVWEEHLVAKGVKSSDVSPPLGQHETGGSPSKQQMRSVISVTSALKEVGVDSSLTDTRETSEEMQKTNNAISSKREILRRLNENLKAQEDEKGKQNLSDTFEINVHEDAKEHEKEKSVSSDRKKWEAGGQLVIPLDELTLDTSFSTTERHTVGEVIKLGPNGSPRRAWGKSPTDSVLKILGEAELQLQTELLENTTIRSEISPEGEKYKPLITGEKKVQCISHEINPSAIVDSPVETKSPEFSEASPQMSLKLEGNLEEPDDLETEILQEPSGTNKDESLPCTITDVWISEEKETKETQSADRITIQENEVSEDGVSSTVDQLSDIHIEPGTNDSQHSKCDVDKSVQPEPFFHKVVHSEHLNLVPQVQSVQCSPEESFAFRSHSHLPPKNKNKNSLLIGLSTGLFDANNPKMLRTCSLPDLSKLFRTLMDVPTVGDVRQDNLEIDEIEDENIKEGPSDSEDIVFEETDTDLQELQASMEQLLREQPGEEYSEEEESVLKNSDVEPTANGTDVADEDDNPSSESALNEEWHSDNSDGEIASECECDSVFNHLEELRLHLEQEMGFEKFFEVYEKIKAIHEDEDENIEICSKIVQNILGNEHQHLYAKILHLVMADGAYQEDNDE
Procedure, shortened: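 Eurofins IC50Profiler radiometric assay on recombinant human Nek1 (1−505), ATP at 10 μM or 90 μM (near Km). Nine concentrations at half-log steps from 10 μM to 1 nM, with vehicle controls. IC50 and 95% CI obtained by four-parameter nonlinear regression. Mean of two independent experiments.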

[10] = Permeability across apical to basolateral side in human Caco-2 cells at pH 6.5 to 7.4 by HPLC-MS/MS analysis; type: ADME, cell-based; settings: Caco-2, pH 6.5, read-out: permeability
Procedure, shortened: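 Commercial Caco-2 assay, apical-to-basolateral direction at pH 6.5/7.4. Permeability and percent recovery taken from HPLC-MS/MS peak area response. Propranolol, labetalol, colchicine and ranitidine run in parallel as references.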

[11] = molecular target: Mitogen-activated protein kinase kinase kinase 5 (Homo sapiens) (UniProt Q99683); assay: Inhibition of recombinant human ASK1 (649 to 946 residues) assessed as residual activity at 1 uM using myelin basic protein as substrate measured after 40 mins in presence of [gamma33P]ATP by radiometric scintillation counting method; procedure, shortened: as §1
Sequence of Mitogen-activated protein kinase kinase kinase 5 (Homo sapiens) (Q99683 whole entry, the tested form may be a part): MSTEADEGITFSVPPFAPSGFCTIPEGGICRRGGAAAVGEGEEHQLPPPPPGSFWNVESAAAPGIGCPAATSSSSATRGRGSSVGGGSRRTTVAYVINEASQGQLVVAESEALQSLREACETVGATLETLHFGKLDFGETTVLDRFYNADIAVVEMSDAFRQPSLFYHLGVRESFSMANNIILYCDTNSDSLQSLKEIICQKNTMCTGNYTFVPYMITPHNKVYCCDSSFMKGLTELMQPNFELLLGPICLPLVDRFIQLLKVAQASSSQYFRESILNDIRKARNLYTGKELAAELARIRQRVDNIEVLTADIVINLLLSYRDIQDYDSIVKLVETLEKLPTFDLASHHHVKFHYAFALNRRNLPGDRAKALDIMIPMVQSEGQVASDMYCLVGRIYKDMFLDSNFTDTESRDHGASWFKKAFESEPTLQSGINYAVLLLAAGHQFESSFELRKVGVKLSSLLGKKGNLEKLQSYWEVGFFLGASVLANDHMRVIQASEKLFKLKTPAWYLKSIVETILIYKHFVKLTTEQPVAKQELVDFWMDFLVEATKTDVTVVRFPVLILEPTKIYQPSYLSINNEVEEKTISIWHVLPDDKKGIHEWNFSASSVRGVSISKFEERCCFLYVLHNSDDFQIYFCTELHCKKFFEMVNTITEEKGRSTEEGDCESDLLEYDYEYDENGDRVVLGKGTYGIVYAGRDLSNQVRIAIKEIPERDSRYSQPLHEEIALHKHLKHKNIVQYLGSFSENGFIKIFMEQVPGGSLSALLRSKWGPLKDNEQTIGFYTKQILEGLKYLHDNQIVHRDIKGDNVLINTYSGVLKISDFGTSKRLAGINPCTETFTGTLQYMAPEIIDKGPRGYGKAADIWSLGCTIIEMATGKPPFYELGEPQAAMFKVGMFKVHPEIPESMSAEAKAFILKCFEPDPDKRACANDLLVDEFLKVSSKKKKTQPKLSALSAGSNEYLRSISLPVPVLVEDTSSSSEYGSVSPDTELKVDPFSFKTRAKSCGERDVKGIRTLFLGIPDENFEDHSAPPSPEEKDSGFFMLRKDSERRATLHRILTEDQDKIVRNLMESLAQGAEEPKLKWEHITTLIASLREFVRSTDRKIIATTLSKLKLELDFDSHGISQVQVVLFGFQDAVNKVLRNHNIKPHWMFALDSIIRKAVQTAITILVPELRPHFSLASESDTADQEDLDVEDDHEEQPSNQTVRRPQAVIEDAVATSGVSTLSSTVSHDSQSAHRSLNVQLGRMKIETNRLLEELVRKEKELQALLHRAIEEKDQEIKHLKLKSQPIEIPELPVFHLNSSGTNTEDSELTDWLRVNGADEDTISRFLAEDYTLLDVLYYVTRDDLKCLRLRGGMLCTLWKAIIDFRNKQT

Sequence of Mitogen-activated protein kinase 14 (Homo sapiens) (Q16539 whole entry): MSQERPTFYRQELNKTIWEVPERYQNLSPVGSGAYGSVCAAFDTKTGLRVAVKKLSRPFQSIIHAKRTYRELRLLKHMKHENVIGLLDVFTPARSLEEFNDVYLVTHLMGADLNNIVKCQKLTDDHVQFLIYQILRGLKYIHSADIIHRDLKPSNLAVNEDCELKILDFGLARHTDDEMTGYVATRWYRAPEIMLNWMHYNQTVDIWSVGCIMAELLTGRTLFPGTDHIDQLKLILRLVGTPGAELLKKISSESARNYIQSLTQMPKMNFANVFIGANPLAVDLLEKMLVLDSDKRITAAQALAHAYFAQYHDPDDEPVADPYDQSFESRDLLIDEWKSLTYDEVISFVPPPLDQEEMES
Sequence of Tyrosine-protein kinase ABL1 (Homo sapiens) (P00519 whole entry): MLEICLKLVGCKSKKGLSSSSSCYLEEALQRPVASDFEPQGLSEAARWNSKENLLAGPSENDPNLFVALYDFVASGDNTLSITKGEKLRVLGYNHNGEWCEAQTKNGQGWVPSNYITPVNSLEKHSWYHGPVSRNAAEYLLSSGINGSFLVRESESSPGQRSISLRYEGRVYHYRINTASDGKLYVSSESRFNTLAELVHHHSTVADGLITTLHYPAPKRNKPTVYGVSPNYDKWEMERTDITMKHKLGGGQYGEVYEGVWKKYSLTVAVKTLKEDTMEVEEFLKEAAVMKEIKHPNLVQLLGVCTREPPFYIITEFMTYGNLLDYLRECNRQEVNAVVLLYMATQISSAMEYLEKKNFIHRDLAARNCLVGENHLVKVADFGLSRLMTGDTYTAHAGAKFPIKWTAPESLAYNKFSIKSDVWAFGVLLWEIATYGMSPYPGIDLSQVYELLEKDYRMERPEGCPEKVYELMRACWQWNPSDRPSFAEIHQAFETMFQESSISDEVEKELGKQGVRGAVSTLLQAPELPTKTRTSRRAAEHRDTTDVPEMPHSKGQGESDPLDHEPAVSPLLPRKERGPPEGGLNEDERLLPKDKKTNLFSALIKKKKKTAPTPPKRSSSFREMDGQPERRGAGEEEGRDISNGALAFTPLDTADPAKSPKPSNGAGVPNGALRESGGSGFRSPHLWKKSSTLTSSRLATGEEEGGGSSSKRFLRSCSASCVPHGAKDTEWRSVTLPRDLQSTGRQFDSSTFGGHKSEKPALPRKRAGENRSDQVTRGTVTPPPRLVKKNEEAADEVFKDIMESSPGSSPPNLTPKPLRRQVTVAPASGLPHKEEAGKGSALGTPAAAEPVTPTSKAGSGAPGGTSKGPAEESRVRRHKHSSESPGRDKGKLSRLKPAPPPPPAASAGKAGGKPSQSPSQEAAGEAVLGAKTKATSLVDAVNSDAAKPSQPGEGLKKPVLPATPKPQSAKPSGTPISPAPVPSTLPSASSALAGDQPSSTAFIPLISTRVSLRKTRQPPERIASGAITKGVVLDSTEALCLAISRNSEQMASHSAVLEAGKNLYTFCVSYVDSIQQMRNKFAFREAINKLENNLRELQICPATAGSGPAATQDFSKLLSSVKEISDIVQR
Sequence of Serine/threonine-protein kinase Chk1 (Homo sapiens) (O14757 whole entry): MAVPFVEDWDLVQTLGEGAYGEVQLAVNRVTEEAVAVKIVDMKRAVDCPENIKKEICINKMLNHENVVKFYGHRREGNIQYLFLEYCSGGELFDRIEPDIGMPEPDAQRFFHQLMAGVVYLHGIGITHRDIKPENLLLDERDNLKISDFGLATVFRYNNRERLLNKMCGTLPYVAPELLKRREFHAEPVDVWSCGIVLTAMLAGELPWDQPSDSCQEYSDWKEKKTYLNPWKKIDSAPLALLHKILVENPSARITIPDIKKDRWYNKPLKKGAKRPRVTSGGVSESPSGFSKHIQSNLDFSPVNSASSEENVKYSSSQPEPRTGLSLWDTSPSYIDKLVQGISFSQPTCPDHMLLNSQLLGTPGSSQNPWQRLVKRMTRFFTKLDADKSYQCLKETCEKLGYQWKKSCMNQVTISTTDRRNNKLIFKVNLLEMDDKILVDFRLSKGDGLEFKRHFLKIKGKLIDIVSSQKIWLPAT
Sequence of Protein-tyrosine kinase 6 (Homo sapiens) (Q13882 whole entry, looked up): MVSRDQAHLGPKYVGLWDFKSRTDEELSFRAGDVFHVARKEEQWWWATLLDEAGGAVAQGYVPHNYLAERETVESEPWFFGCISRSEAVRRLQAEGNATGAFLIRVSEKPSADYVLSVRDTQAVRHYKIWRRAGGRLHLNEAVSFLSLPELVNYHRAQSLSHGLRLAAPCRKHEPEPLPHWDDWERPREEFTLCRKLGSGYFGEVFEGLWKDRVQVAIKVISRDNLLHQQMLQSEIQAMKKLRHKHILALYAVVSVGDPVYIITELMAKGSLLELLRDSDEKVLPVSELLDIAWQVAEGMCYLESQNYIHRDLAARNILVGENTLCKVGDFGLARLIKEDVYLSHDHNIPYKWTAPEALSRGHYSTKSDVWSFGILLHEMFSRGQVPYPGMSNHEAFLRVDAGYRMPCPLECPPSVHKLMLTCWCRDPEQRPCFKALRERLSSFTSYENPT
Sequence of Serine/threonine-protein kinase Nek11 (Homo sapiens) (Q8NG66 whole entry, the tested form may be a part): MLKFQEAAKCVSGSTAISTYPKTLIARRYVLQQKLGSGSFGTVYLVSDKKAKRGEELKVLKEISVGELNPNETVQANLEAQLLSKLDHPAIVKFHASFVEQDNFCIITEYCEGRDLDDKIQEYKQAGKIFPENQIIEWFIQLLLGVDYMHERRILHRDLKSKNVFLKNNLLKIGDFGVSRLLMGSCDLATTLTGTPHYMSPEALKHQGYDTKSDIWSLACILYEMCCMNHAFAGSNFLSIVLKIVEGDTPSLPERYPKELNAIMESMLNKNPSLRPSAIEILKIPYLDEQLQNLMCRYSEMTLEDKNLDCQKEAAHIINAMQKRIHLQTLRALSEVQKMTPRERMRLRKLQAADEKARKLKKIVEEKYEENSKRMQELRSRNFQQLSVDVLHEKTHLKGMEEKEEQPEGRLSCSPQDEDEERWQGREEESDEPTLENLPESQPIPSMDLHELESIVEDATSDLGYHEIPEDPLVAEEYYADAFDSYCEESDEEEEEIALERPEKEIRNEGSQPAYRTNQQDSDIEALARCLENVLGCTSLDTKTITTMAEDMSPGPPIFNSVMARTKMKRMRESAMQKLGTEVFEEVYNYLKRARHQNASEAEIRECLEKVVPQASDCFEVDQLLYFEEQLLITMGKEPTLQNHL
Sequence of Serine/threonine-protein kinase 4 (Homo sapiens) (Q13043 whole entry): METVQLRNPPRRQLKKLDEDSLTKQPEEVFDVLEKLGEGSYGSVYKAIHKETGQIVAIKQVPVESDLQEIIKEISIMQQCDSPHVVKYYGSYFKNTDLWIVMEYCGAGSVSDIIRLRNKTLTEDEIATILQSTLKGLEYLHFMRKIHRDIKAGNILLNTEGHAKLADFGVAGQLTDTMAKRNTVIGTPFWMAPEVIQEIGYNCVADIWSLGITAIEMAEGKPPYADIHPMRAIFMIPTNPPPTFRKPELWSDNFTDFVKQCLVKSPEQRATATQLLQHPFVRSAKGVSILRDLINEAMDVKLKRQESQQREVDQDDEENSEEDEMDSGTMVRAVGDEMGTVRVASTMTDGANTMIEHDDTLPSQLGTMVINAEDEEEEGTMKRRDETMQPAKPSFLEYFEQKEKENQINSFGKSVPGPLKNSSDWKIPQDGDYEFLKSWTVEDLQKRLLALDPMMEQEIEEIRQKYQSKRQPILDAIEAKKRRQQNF

SMILES: O=S(=O)(N[C@@H](CO)Cc1c[nH]c2ccccc12)c1ccc(-c2ccnc3[nH]ccc23)cc1
- Activity [1]: > 75%
- Activity [2]: > 75%
- Activity [3]: > 75%
- Activity [4]: Non-Toxic
- Activity [5]: > 75%
- Activity [6]: > 75%
- Activity [7]: > 75%
- Activity [8]: > 75%
- IC50 [9]: 0.33 µM
- Papp A→B [10]: 34 nm/s
- Activity [11]: > 75%
